Assay results taken from ChEMBL document CHEMBL1148376, “Synthesis, monoamine transporter binding properties, and behavioral pharmacology of a series of 3beta-(substituted phenyl)-2beta-(3'-substituted isoxazol-5-yl)tropanes” (J Med Chem, 2004).

Experiments:
Mus musculus [1] = assay: Percent change in locomotor activity in mice at 1 mg/kg i.p. in 1 h.; format: functional; conditions: route intraperitoneal
Rattus norvegicus [2] = assay: Effective dose for drug discrimination effect in rat (ip); format: functional
How it was run: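 Cocaine-trained rat drug discrimination, FR10, 10-min sessions. Compound in 0.5% methyl cellulose given ip 15 min before session, usually to 7-8 rats per dose. Doses were raised from ≤20% to ≥80% cocaine-lever choice, capped at 30 mg/kg, >50% loss of pressing, or side effects.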

Rattus norvegicus [3] = assay: Drug discrimination effect of compound in rats, expressed as percent of rats choosing the cocaine lever at dose 3 mg/kg (ip); format: functional
Rattus norvegicus [4] = assay: Drug discrimination effect of compound in rats, expressed as percent of rats choosing the cocaine lever at dose 10 mg/kg (ip); format: functional
[5] = molecular target: T1, Sodium-dependent serotonin transporter (Rattus norvegicus, UniProt P31652); assay: Inhibitory concentration required to inhibit serotonin transporter 5-HTT was determined by using [3H]paroxetine radioligand
T1 sequence (P31652 whole entry): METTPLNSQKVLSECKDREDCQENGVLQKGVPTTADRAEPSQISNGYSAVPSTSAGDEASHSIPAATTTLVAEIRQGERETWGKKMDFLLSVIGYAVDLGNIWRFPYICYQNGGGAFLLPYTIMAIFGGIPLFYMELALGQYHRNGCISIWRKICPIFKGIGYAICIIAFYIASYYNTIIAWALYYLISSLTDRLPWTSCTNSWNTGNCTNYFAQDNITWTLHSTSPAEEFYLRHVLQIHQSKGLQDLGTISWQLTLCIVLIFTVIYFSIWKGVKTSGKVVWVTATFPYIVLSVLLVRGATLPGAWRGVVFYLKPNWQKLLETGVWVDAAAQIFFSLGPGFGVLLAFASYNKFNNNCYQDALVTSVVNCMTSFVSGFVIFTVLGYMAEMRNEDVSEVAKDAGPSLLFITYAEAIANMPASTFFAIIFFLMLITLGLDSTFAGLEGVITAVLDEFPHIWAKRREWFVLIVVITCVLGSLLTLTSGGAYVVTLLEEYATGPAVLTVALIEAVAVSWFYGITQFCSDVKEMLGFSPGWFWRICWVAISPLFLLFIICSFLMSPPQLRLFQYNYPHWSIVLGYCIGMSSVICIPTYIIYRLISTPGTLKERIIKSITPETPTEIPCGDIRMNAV
How it was run: (§1)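 Competition binding at the 5-HTT with 0.2 nM [3H]paroxetine (final concentration). Other procedures follow earlier published methods.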

[6] = molecular target: T2, Norepinephrine transporter (Rattus norvegicus, UniProt Q9WTR4); assay: Binding affinity towards norepinephrine transporter was determined using [3H]nisoxetine radioligand.
T2 sequence (Q9WTR4 whole entry): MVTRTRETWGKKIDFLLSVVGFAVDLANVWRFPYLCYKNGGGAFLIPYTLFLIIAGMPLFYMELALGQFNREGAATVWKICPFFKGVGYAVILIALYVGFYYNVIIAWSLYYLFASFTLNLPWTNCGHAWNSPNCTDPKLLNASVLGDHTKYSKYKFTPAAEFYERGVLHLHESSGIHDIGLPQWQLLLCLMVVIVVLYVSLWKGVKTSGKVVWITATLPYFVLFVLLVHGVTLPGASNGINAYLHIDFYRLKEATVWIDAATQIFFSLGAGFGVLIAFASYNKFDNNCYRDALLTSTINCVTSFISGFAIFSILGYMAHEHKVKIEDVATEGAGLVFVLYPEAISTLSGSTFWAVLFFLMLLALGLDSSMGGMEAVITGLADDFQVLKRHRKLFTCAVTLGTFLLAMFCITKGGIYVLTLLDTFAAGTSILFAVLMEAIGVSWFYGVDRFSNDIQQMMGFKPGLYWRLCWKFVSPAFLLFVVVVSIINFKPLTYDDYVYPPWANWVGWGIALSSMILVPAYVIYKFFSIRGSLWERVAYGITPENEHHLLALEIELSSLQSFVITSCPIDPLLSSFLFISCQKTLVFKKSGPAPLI
How it was run: (§2)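 Competition binding at the NET with 0.5 nM [3H]nisoxetine (final concentration). Other procedures follow earlier published methods.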

Mus musculus [7] = assay: Percent change in locomotor activity in mice at 1 mg/kg i.p. in 4 h.; format: functional; conditions: route intraperitoneal
How it was run: (§3)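 Mice habituated 1/2 h to photocell activity chambers, then injected ip with compound homogenized in 0.5% methyl cellulose (10 mL/kg); vehicle controls; N = 5 or 6 per dose. Photobeam interruptions recorded in 10-min bins for 4 h, grouped into 1-h bins; one-way ANOVA with Newman-Keuls post hoc test (p < 0.05).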

Mus musculus [8] = assay: Percent change from vehicle in locomotor activity in mice at 10 mg/kg (ip) in 2 h; format: functional
Mus musculus [9] = assay: Percent change in locomotor activity in mice at 3 mg/kg i.p. in 2 h.; format: functional; conditions: route intraperitoneal; how it was run: as §3
Rattus norvegicus [10] = assay: Drug discrimination effect of compound in rats, expressed as percent of rats choosing the cocaine lever at dose 5.6 mg/kg (ip); format: functional
Mus musculus [11] = assay: Percent change in locomotor activity in mice at 3 mg/kg i.p. in 1 h.; format: functional; conditions: route intraperitoneal; how it was run: as §3
Mus musculus [12] = assay: Percent change from vehicle in locomotor activity in mice at 10 mg/kg (ip) in 4 h; format: functional
Mus musculus [13] = organism: Mus musculus; assay: Hour 1 ratio to cocaine was determined for locomotor activity in mice; format: functional
Mus musculus [14] = organism: Mus musculus; assay: Effective dose for locomotor activity in mice in the peak hour.; format: functional
Mus musculus [15] = assay: Percent change in locomotor activity in mice at 3 mg/kg i.p. in 3 h.; format: functional; conditions: route intraperitoneal; how it was run: as §3
Mus musculus [16] = assay: Percent change from vehicle in locomotor activity in mice at 10 mg/kg (ip) in 1 h; format: functional
Mus musculus [17] = assay: Percent change in locomotor activity in mice at 1 mg/kg i.p. in 2 h.; format: functional; conditions: route intraperitoneal; how it was run: as §3
Mus musculus [18] = assay: Percent change locomotor activity in mice at 1 mg/kg i.p. in 3 h.; format: functional; conditions: route intraperitoneal; how it was run: as §3
Mus musculus [19] = assay: Percent change from vehicle in locomotor activity in mice at 10 mg/kg (ip) in 3 h; format: functional
Mus musculus [20] = assay: Percent change in locomotor activity in mice at 3 mg/kg i.p. in 4 h.; format: functional; conditions: route intraperitoneal; how it was run: as §3
[21] = molecular target: T1, Sodium-dependent serotonin transporter; assay: Binding affinity towards serotonin transporter 5-HTT was determined using [3H]paroxetine radioligand.; how it was run: as §1
[22] = molecular target: T2, Norepinephrine transporter; assay: Inhibition of norepinephrine transporter (NET) determined using [3H]nisoxetine radioligand.; how it was run: as §2
[23] = molecular target: Sodium-dependent dopamine transporter (Rattus norvegicus, UniProt P23977); assay: Inhibitory concentration required to inhibit dopamine transporter DAT was determined by using [3H]WIN-35428 radioligand
Sodium-dependent dopamine transporter, sequence (P23977 whole entry): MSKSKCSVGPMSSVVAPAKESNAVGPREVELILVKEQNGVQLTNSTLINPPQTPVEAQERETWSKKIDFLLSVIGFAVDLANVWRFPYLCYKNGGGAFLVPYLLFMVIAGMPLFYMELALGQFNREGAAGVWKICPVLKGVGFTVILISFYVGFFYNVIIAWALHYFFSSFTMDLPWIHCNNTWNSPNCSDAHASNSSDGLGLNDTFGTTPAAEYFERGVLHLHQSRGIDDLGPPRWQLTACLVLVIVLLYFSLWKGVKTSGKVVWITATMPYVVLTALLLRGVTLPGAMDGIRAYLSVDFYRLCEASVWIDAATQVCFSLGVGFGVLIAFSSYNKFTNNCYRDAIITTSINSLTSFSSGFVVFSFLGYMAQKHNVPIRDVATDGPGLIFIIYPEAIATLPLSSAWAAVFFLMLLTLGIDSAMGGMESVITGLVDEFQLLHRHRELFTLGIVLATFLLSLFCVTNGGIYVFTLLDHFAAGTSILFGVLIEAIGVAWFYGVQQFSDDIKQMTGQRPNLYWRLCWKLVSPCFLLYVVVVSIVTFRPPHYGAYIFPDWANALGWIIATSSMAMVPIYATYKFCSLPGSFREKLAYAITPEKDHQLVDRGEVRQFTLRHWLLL
How it was run: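 Competition binding at the DAT with 0.5 nM [3H]WIN35,428 (final concentration). Other procedures follow earlier published methods.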

Rattus norvegicus [24] = assay: Drug discrimination effect of compound in rats, expressed as percent of rats choosing the cocaine lever at dose 1 mg/kg (ip); format: functional

Row | SMILES | Change (Mus musculus [1]) [%] | Drug discrimination effect (Rattus norvegicus [3]) [%] | Drug discrimination effect (Rattus norvegicus [4]) [%] | IC50 [5] [nM] | Ki [6] [nM] | Change (Mus musculus [7]) [%] | Change (Mus musculus [8]) [%] | Change (Mus musculus [9]) [%] | Drug discrimination effect (Rattus norvegicus [10]) [%] | Change (Mus musculus [11]) [%] | Change (Mus musculus [12]) [%] | Ratio (Mus musculus [13]) | ED50 (Mus musculus [14]) [mg/kg] | Change (Mus musculus [15]) [%] | Change (Mus musculus [16]) [%] | Change (Mus musculus [17]) [%] | Change (Mus musculus [18]) [%] | Change (Mus musculus [19]) [%] | Ki [21] [nM] | IC50 [22] [nM] | further results
1 | CN1C2CC[C@@H]1C[C@H](c1ccc(Cl)cc1)C2c1cc(-c2ccccc2)no1 (some centres not stated) | 11 | 29 | 75 | 504 | 220 | 76 | 402 | 456 | 63 | 331 | 924 | 1.1 | 3.4 | 377 | 513 | 27 | 45 | 485 | 305 | 2420 | ED50 (Rattus norvegicus [2]): 4.73 mg/kg; Change (Mus musculus [20]): 378%
2 | CN1C2CCC1C(C(=O)Oc1ccccc1)C(c1ccc(Cl)cc1)C2 (configuration not stated) |  |  |  | 2960 | 213 |  |  |  |  |  |  |  |  |  |  |  |  |  | 1780 | 2340 | 
3 | CN1C2CCC1C(c1cc(-c3ccc(Cl)cc3)no1)C(c1ccc(Cl)cc1)C2 (configuration not stated) | 15 | 13 | 50 | > 76000 | 3790 | 39 | 612 | 237 | 0 | 59 | 1372 | 0.4 | 3.6 | 298 | 166 | 19 | 74 | 838 |  | 5290 | IC50 [23]: 6.42 nM; Drug discrimination effect (Rattus norvegicus [24]): 0%; Change (Mus musculus [20]): 389%
4 | Cc1ccc(C2CC3CCC(C2c2cc(C(C)(C)C)no2)N3C)cc1 (configuration not stated) |  |  |  | 295000 | 1820 |  |  |  |  |  |  |  |  |  |  |  |  |  | 26000 | 3330 | IC50 [23]: 26 nM
5 | Cc1ccc(C2CC3CCC(C2C(=O)OC(C)C)N3C)cc1 (configuration not stated) |  |  |  | 1930 | 554 |  |  |  |  |  |  |  |  |  |  |  |  |  | 1160 | 6090 | 
6 | COc1ccc(-c2cc(C3C(c4ccc(Cl)cc4)CC4CCC3N4C)on2)cc1 (configuration not stated) | 0 | 0 | 50 | 5880 | 454 | -21 | 1337 | 481 | 43 | 197 | 2120 | 1.2 | 3.7 | 662 | 521 | 51 | 101 | 2830 | 535 | 762 | IC50 [23]: 1.57 nM; Drug discrimination effect (Rattus norvegicus [24]): 0%; Change (Mus musculus [20]): 335%
7 | CN1C2CCC1C(c1cc(-c3ccc(F)cc3)no1)C(c1ccc(Cl)cc1)C2 (configuration not stated) | -26 | 13 | 63 | 7260 | 553 | 37 | 832 | 463 | 43 | 271 | 767 | 1.6 | 2.8 | 479 | 729 | 38 | -77 | 514 | 660 | 918 | IC50 [23]: 1.86 nM; Change (Mus musculus [20]): 392%
8 | CN1C2CCC1C(c1cc(C(C)(C)C)no1)C(c1ccc(Cl)cc1)C2 (configuration not stated) | 41 | 50 | 83 | 36800 | 3810 | 33 | 769 | 204 | 88 | 112 | 229 | 0.9 | 4 | 206 | 388 | 103 | 135 | 1272 | 3350 | 6320 | ED50 (Rattus norvegicus [2]): 3.04 mg/kg; IC50 [23]: 7.31 nM; Drug discrimination effect (Rattus norvegicus [24]): 0%; Change (Mus musculus [20]): -29%
9 | Cc1ccc(C2CC3CCC(C2c2cc(-c4ccccc4)no2)N3C)cc1 (configuration not stated) | 48 | 0 | 86 | 5110 | 239 | 154 | 663 | 369 | 75 | 244 | 141 | 1.2 | 2.5 | 283 | 526 | 139 | 89 | 363 | 465 | 398 | ED50 (Rattus norvegicus [2]): 4.88 mg/kg; IC50 [23]: 1.58 nM; Change (Mus musculus [20]): 329%
10 | Cc1ccc(C2CC3CCC(C2c2cc(C(C)C)no2)N3C)cc1 (configuration not stated) | -1 | 25 | 86 | 42900 | 1550 | 24 | 532 | 241 | 67 | 329 | 576 | 0.9 | 4.7 | 207 | 637 | 29 | -20 | 765 | 3900 | 2520 | ED50 (Rattus norvegicus [2]): 4.63 mg/kg; IC50 [23]: 4.5 nM; Change (Mus musculus [20]): 70%
